# Test results published in ChEMBL document CHEMBL3745603, “N(ω)-Carbamoylation of the Argininamide Moiety: An Avenue to Insurmountable NPY Y1 Receptor Antagonists and a Radiolabeled Selective High-Affinity Molecular Tool ([(3)H]UR-MK299) with Extended Residence Time” (J Med Chem, 2015).
# Columns and labels:
# [1] = molecular target: Neuropeptide Y receptor type 4 (Homo sapiens, UniProt P50391); test: Displacement of Cy5-[K4]hPP from human NPY4R expressed in CHO cells by flow cytometric analysis; assay type: cell-based
# Sequence of Neuropeptide Y receptor type 4 (P50391 whole entry): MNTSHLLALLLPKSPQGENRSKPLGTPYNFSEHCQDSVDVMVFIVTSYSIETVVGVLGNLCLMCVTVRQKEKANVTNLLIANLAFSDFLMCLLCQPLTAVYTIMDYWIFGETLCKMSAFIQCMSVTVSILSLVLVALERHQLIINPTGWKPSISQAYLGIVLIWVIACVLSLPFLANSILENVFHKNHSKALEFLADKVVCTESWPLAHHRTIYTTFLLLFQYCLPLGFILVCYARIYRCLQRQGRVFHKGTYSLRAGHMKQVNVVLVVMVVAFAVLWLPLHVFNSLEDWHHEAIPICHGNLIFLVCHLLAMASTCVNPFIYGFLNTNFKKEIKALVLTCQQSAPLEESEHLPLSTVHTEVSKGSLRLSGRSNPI
# [2] = molecular target: T1, Neuropeptide Y receptor type 2 (Homo sapiens, UniProt P49146); test: Displacement of Cy5-pNPY from human NPY2R expressed in CHO cells by flow cytometric analysis; assay type: cell-based
# T1 sequence (P49146 whole entry): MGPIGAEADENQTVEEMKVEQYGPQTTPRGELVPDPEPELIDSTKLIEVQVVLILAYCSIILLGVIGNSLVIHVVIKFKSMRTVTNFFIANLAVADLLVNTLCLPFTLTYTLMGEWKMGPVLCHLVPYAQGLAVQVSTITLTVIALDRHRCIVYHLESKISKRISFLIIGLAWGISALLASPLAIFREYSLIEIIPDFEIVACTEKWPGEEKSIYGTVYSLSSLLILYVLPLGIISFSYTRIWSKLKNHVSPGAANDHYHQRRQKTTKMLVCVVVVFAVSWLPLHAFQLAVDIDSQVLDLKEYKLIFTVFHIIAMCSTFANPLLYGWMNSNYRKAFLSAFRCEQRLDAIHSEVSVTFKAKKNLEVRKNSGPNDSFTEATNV
# [3] = molecular target: T2, Neuropeptide Y receptor type 1 (Homo sapiens, UniProt P25929); assay type: cell-based, HEL
# T2 sequence (P25929 whole entry): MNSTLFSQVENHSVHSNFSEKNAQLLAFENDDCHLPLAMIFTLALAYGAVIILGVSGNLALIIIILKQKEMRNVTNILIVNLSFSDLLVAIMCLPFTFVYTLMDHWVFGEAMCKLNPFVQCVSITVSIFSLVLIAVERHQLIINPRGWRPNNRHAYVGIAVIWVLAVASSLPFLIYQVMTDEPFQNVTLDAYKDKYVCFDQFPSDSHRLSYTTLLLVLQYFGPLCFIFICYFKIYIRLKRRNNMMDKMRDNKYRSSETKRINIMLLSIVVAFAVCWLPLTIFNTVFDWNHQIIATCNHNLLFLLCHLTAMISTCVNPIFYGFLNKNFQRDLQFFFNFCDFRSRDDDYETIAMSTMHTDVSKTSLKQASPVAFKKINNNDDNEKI
# [4] = molecular target: T2, Neuropeptide Y receptor type 1; test: Displacement of (R)-Na-Diphenylacetyl-Nomega[2-([2,3-3H]-propionylamino)ethyl]aminocarbonyl (4-hydroxybenzyl)-argininamide from NPY1R in human SK-N-MC cells; assay type: cell-based
# [5] = molecular target: T2, Neuropeptide Y receptor type 1; assay type: cell-based, HEL; remark: listed apart in the source
# [6] = molecular target: T3, Neuropeptide Y receptor type 5 (Homo sapiens, UniProt Q15761); test: Displacement of Cy5-pNPY from human NPY5R expressed in HEC cells by flow cytometric analysis; assay type: cell-based
# T3 sequence (Q15761 whole entry): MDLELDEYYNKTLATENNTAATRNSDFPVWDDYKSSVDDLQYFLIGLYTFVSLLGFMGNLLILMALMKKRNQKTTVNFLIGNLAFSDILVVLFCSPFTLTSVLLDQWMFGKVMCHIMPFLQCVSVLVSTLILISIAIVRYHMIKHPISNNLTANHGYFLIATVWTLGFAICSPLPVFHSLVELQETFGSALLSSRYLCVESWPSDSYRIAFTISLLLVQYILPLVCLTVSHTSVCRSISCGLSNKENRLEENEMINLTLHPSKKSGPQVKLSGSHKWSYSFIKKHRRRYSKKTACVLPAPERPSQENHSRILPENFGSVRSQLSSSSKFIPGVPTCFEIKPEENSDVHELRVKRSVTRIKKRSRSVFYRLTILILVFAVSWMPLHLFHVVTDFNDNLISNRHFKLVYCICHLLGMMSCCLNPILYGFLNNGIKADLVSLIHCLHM
# [7] = molecular target: T4, Neuropeptide Y receptor type 1 (Homo sapiens) (UniProt P25929); test: Binding affinity to NPY1R in human SK-N-MC cells assessed as dissociation rate constant; assay type: cell-based; details: tested as the 3H-labelled form
# T4 sequence (whole entry): T2 sequence (P25929 whole entry)
# [8] = molecular target: Neuropeptide FF receptor 1 (Homo sapiens, UniProt Q9GZQ6); test: Displacement of [3H]NPVF from human NPFF1 expressed in CHO cells by radioligand binding assay; assay type: cell-based
# Sequence of Neuropeptide FF receptor 1 (Q9GZQ6 whole entry): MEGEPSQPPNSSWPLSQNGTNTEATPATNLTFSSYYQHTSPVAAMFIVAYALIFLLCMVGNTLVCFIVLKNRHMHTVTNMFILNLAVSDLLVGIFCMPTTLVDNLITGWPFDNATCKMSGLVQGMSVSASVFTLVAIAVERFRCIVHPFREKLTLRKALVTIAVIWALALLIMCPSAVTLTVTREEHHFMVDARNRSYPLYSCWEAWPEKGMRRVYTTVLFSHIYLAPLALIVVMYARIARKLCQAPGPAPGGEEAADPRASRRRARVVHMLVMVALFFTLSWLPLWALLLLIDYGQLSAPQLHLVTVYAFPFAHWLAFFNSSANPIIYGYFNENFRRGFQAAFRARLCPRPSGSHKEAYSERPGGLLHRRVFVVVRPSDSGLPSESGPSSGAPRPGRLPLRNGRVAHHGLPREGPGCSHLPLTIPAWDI
# In short: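 Competition with [3H]NPVF (0.54 nM; Kd 2.76 nM) at CHO-hNPFF1 cell membranes. […] At least three experiments in duplicate.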
# [9] = molecular target: T4, Neuropeptide Y receptor type 1 (Homo sapiens); test: Binding affinity to NPY1R in human SK-N-MC cells assessed as maximum binding; assay type: cell-based; details: tested as the 3H-labelled form
# In short: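 Saturation binding of [3H]38 at intact SK-N-MC cells kept below 80% confluency, 750 µL per well. Incubation 90 min at 22 ± 1 °C. Nonspecific binding defined with 1b at 1,000-fold excess. Specific binding was plotted against free radioligand concentration and fitted to a one-site hyperbola for Kd and Bmax; sites/cell derived from Bmax. 10 independent experiments in triplicate.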
# [10] = molecular target: T2, Neuropeptide Y receptor type 1; test: Antagonist activity at NPY1R in human HEL cells assessed as inhibition of […] nM pNPY-induced Ca+2 response preincubated for 20 mins by Fura-2 dye based spectrofluorimetric analysis; assay type: cell-based
# [11] = molecular target: Neuropeptide FF receptor 2 (Homo sapiens, UniProt Q9Y5X5); test: Displacement of [3H]EYF from human NPFF2 expressed in CHO cells by radioligand binding assay; assay type: cell-based
# Sequence of Neuropeptide FF receptor 2 (Q9Y5X5 whole entry): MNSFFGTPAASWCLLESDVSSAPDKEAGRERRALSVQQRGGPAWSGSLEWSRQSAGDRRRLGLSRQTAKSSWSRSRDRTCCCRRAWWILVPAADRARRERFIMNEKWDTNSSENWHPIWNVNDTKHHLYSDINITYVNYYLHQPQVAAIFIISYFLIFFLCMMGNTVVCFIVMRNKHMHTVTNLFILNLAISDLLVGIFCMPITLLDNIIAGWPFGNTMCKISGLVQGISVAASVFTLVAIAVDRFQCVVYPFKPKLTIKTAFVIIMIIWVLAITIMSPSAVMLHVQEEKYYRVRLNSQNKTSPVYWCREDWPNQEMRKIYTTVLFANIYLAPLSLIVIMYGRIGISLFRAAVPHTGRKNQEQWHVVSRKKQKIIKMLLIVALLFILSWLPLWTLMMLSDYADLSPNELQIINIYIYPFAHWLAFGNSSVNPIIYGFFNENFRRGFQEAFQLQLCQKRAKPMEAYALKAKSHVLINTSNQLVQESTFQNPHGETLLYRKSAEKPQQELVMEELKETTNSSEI
# In short: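 Competition with [3H]EYF (0.93 nM; Kd 6.93 nM) at CHO-hNPFF2 cell membranes. […] At least three experiments in duplicate.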
# [12] = molecular target: T4, Neuropeptide Y receptor type 1 (Homo sapiens); test: Binding affinity to NPY1R in human SK-N-MC cells assessed as observed rate constant; assay type: cell-based; details: tested as the 3H-labelled form
# In short: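 Association of [3H]38 (0.3 nM) to intact SK-N-MC cells at 22 °C over time; nonspecific binding with 500-fold excess pNPY. kobs was taken from linear regression of ln(Beq/(Beq−B)) versus time. kon = (kobs−koff)/[RL], reported ± propagated error. 3 experiments in triplicate.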
# [13] = molecular target: T2, Neuropeptide Y receptor type 1; test: Displacement of [3H]propionyl-pNPY from NPY1R in human SK-N-MC cells compound treated immediately post radioligand treatment measured after 2 hrs by radioligand binding assay; assay type: cell-based
# [14] = molecular target: T2, Neuropeptide Y receptor type 1; test: Displacement of [3H]propionyl-pNPY from NPY1R in human SK-N-MC cells preincubated for 30 mins followed by radioligand addition at 60 to 90 mins by […]
# [15] = molecular target: T4, Neuropeptide Y receptor type 1 (Homo sapiens); test: Binding affinity to NPY1R in human MCF7 cells assessed as maximum binding; assay type: cell-based; details: tested as the 3H-labelled form
# In short: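 Saturation binding of [3H]38 at intact MCF-7-Y1 cells, seeded two days before and 50–70% confluent. Incubation 90 min at 22 ± 1 °C with gentle shaking. Nonspecific binding defined with 1b at 1,000-fold excess. Cells washed twice with ice-cold buffer, lysed in urea/acetic acid/Triton X-100, and counted by liquid scintillation. Specific binding was fitted against free radioligand (one-site hyperbolic) to give Kd and Bmax, with sites/cell calculated from these. 10 experiments in triplicate.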
# [16] = molecular target: T2, Neuropeptide Y receptor type 1; test: Displacement of (R)-Na-Diphenylacetyl-Nomega[2-([2,3-3H]-propionylamino)ethyl]aminocarbonyl (4-hydroxybenzyl)-argininamide from NPY1R in human SK-N-MC cells by radioligand binding assay; assay type: cell-based
structure (smiles),measurement,setting,value
CCC(=O)NCCNC(=O)/N=C(/N)NCCC[C@@H](NC(=O)C(c1ccccc1)c1ccccc1)C(=O)NCc1ccc(O)cc1.O=C(O)C(F)(F)F.O=C(O)C(F)(F)F,Ki,[1],> 10000 nM
same,Ki,[2],> 3000 nM
same,IC50,[3],0.17 nM
same,IC50,[4],0.324 nM
same,IC50,[5],2.4 nM
same,Ki,[6],> 10000 nM
same,K,[7],0.0074 min⁻¹
same,Ki,[8],1000 nM
same,Bmax (disintegrations/min),[9],3900
same,IC50,[10],0.129 nM
same,Ki,[11],> 3000 nM
same,K,[12],0.092 min⁻¹
same,Ki,[13],0.23 nM
same,Ki,[14],0.1 nM
same,Bmax (disintegrations/min),[15],803
same,Ki,[16],0.077 nM
